Screens from PubChem.
Sampled rows, rich in hits. Any-hit rate of the full collection: about 4.7%.
NR3A LBD binder: binders of NR3A ligand-binding domain, primary screen, biophysical, differential scanning fluorimetry, uHTS; hit rate 2.5% among 340,000; NR3A LBD differential scanning fluorimetry, Tm shift; 0% = protein alone, 100% = glycine-bound protein; Tm shift relative to glycine control, % at 25 µM; Glutamate receptor ionotropic, NMDA 3A (GRIN3A) ligand-binding domain;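 active means melting temperature shift of at least 10% of the positive control shift, at one fixed dose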
ADAM10 inh: human ADAM10 inhibitors, primary screen, biochemical, QFRET, HTS; recombinant ADAM10, EDANS/DABCYL FRET peptide cleavage, 3 h; inhibition, % at 7 µM; hit rate 0.62% among 370,000; AID 720582, 2013;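 active means inhibition above a per-campaign cutoff equal to the mean of compounds falling between control-based bounds plus 3 SD, cut at about 20% in these data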;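 further: 0% = DMSO wells while the 100% control is not disclosed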
Target sequence (O14672 214-748 limits assumed): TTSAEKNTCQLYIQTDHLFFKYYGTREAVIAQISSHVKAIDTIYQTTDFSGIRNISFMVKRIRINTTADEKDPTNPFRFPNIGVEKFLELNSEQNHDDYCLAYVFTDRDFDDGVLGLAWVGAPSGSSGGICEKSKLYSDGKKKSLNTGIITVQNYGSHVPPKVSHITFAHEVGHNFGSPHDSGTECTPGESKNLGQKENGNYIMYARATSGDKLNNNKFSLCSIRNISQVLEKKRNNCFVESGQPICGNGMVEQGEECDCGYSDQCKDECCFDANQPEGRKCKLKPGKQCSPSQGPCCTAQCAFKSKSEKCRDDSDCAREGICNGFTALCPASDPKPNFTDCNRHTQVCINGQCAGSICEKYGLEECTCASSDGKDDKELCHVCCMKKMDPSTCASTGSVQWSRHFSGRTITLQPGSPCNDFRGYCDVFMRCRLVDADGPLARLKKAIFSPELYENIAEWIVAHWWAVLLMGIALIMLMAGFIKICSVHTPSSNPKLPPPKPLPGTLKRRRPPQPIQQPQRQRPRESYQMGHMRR
ADAM17 inh: ADAM17 inhibitors, primary screen, biochemical, QFRET; inhibition, % at 6.95 µM; hit rate 0.83% among 370,000; recombinant ADAM17, EDANS/DABCYL FRET peptide cleavage; AID 720648, 2013; Disintegrin and metalloproteinase domain-containing protein 17 (Homo sapiens), P78536;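 active means inhibition above the mean of compounds lying between control limits plus 3 SD, set per campaign, cut at about 8.5% in these data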;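 further: 0% = DMSO-only wells as the low control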
MT1-MMP act inh: blockers of MT1-MMP proenzyme processing, primary screen, HT1080 RFP-PRO-GFP cells, GFP/RFP fluorescence | GFP/RFP ratio fluorescence, overnight; percent of plate control window, DMSO zero | GFP/RFP ratio change, % at 20 µM | hit rate 0.061% among 360,000 | AID 651647, 2012;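 active means GFP/RFP ratio change of at least 30% with cell ATP level not reduced by more than half and red fluorescence within 50% of control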
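Material – HT1080 RFP-PRO-GFP cells · Control set – DMSO wells and RFP-L50D-GFP cells · Incubation – overnight cell settling, then overnight compound exposure, 37 °C, 5% CO2 · Compound dosing – single-point 20 µM compound, 1% DMSO · Read-out – GFP/RFP fluorescence ratio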
SKN-1 block: suppressors of acrylamide-induced Pgst-4::GFP reporter in worms, primary screen, SKN-1 inhibitor project, whole organism, uHTS, GFP/RFP fluorescence ratio, strain VP596; C. elegans VP596 Pgst-4::GFP/RFP ratio, 24 h; inhibition, % at 21.8 µM; hit rate 0.49% among 360,000; AID 624304, 2012;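 active means interference check ratio from 0.5 to 1.5 plus GFP to RFP signal ratio inhibition reaching or exceeding a fixed threshold, cut at about 30% in these data, passing the limit was not always enough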
MPTP inh: mitochondrial permeability transition pore inhibitors, primary screen, biochemical, isolated mouse mitochondria, absorbance | Ca2+ swelling absorbance, 30 min | inhibition, % at 10 µM | hit rate 1.4% among 360,000;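 active means inhibition of 50% or more, scaled per plate between neutral and stimulator controls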;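 further: 0% = DMSO wells given calcium and 100% = 1 mM EGTA wells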
MT1-MMP act val: MT1-MMP activation inhibitors, hit retest, confirmation, single concentration, fluorescence, HT1080 RFP-PRO-GFP cells; shares compounds with MT1-MMP act inh; GFP and RFP fluorescence ratio, overnight; inhibition, % at 20 µM; hit rate 10% among 200; AID 652235, 2013;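 active means inhibition of at least 50% in the primary cell screen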
An asterisk follows results filed as active; . = no result given.

SMILES	NR3A LBD binder	ADAM10 inh	ADAM17 inh	MT1-MMP act inh	SKN-1 block	MPTP inh	MT1-MMP act val
CC(C(=O)O)c1ccc(-c2ccccc2)c(F)c1 (configuration not stated)	-0.8	2.0	-4.1	1.8	-5.3	0.4	.
Nc1nc(Nc2cccc(F)c2)nc2ccccc12	26.5*	-13.3	-2.2	34.6*	2.3	0.7	25.1
Cc1cc2ccccc2n1CCNC(=O)COc1ccccc1	-0.4	-19.1	-4.3	40.0*	49.2	-0.1	3.5
Cc1ncsc1C(=O)NCc1ccc(N2CCCC2=O)cc1	-0.8	-3.5	3.4	2.8	-17.0	3.7	.
O=C(N/N=C/C1CC=CCC1)c1cc2ccccc2cc1O (configuration not stated)	-5.3	-0.9	-2.3	34.9*	-0.9	9.9	4.4
O=C(O)c1cccc(N2C(=O)c3cc([N+](=O)[O-])cc4cc([N+](=O)[O-])cc(c34)C2=O)c1	3.4	2.3	0.5	41.9*	-0.6	2.4	28.4
O=C1C2C3CCCC3=C3CCCC3C2C(=O)N1c1cccc(Cl)c1 (configuration not stated)	-2.1	1.7	-2.6	1.2	-4.1	0.3	.
Cc1ccccc1C1=C/C(=C(\SS/C(C(=O)c2ccc(OCC(=O)O)c(Cl)c2Cl)=C2\C=C(c3ccccc3C)SS2)C(=O)c2ccc(OCC(=O)O)c(Cl)c2Cl)SS1	5.1	-1.1	-3.0	33.8*	-1.7	-10.9	41.3
COc1ccccc1N(C(=O)c1ccco1)C(C(=O)NC1CCCC1)c1cccs1 (configuration not stated)	-0.3	-3.2	-1.7	-0.6	-3.8	-1.8	.
COc1ccc([N+](=O)[O-])cc1N(CC(O)CN(C)C)S(=O)(=O)c1ccccc1 (configuration not stated)	8.4	-2.3	0.1	0.9	6.3	-0.1	.
C[C@@]12C(=O)N(c3ccc(Br)cc3)C(=O)N1[C@@H]1c3ccccc3OC[C@@H]1[C@H]2c1ccccc1	0.8	18.2	1.2	-4.7	8.9	0.1	.
COc1ccc(C)cc1NC(=O)CC(O)(C(F)(F)F)C(F)(F)F	1.9	5.1	2.5	-4.5	-17.3	8.5	.
CC12CCC(=O)N1C(C(=O)N1CCN(S(=O)(=O)c3cccc(Cl)c3)CC1)CS2 (configuration not stated)	2.2	-6.9	-2.6	0.7	-12.8	2.1	.
N#CCCN1CCCc2cc(N=Nc3ccc(C(F)(F)F)cc3)ccc21	-3.5	4.4	0.5	31.8*	8.0	0.4	28.2
CNc1ccccc1C(C)(C)c1cc(-c2cccc(OC)c2)no1	-1.4	4.4	0.9	46.6*	73.4	35.8	54.0*
C=C1N(C)c2cc([N+](=O)[O-])c(N)cc2C1(C)C	-8.1	2.6	2.5	36.4*	2.5	1.0	13.4
O=[N+]([O-])c1cc(Br)c(O)c(C=Nc2ccc(N3CCOCC3)cc2)c1	-4.3	0.6	-0.4	40.5*	3.7	12.5	3.9
COc1ccccc1C(=O)NC(=S)/C=C1/N(C)c2ccccc2C1(C)C	-19.6	14.1	5.8	55.0*	75.0	3.0	30.8
CN(CC(=O)Nc1cc([N+](=O)[O-])ccc1Cl)Cc1ccc(Br)cc1	-15.9	3.8	-0.1	35.9*	-2.4	0.7	6.2
O=[N+]([O-])c1cccnc1N1CCCCC1	0.9	-5.9	-3.8	9.4	-16.4	-2.6	.
COc1cc(-c2cc(=O)c3c(O)c(OC)c(OC)cc3o2)cc(OC)c1O	-3.0	-4.2	1.6	31.2*	8.2	1.1	35.3
O=[N+]([O-])c1ccc(N2CCCCC2)s1	1.4	3.3	0.2	32.2*	30.5	2.7	22.2
C[C@H](CO)N1C[C@H](C)[C@@H](CN(C)S(=O)(=O)c2ccc(F)cc2)Oc2ccc(NC(=O)CCN3CCOCC3)cc2C1=O	0.1	-10.8	-5.1	31.6*	13.1	-0.2	-0.6
Cc1cc2ccccc2n1CCNC(=O)c1ccc(Br)o1	-5.8	-10.3	-6.3	37.3*	37.2*	1.1	4.1
Cc1ccc(C)c(Nc2nc(N)c3ccccc3n2)c1	-1.4	-2.1	-3.0	31.3*	-1.0	2.3	18.7
SMILES	NR3A LBD binder	ADAM10 inh	ADAM17 inh	MT1-MMP act inh	SKN-1 block	MPTP inh	MT1-MMP act val
CN(C)/C=C/c1oc2ccc(O)cc2c1[N+](=O)[O-]	-1.4	-19.0	-3.2	58.3*	27.7	4.6	50.6*
C/C(=N\Nc1nc2ccccc2[nH]1)c1ccc([N+](=O)[O-])cc1	-4.0	0.5	-4.1	51.0*	5.6	23.8	21.2
CC(/C=C/c1cccc([N+](=O)[O-])c1)=N/NC(=O)c1cccnc1	-0.4	-10.8	-3.1	-1.2	-1.4	0.3	.
CCCc1cc(=O)[nH]c(SCc2cc(C(=O)OC)c(C)o2)n1	1.5	1.1	0.9	0.0	11.2	3.3	.
CN(c1cc2c(c3c1ccn3C)C1CCC2C1)C1CCCCC1 (configuration not stated)	.	6.1	0.8	34.9*	10.2	2.2	1.2
CC(C)c1ccc2[nH]c(O)c(N=NC(=O)c3cccc(S(=O)(=O)Nc4cccc(Cl)c4)c3)c2c1	-1.6	3.0	-0.3	2.0	3.7	1.1	.
CCC(C)NC(=O)CC(NS(=O)(=O)c1ccc(C)cc1)c1ccc(OC)cc1 (configuration not stated)	1.1	10.9	-0.5	0.9	-4.3	20.8	.
O=C(NCc1ccccc1Cl)C1CCN(c2cnccn2)CC1	-0.1	-28.2	-7.0	-0.1	-12.4	-1.4	.
Cc1cc2ccccc2n1CCNC(=O)Cc1cccc2ccccc12	-6.7	-4.5	0.3	42.8*	56.0	0.1	1.8
COc1ccc(NC(=O)CN(C)C(=O)CSc2ccc3c(c2)OCCO3)cc1	2.0	2.1	5.0	-0.2	-7.5	1.8	.
O=C(Nc1ccc(S(=O)(=O)Nc2ccccc2)cc1)C1COc2ccccc2O1 (configuration not stated)	6.3	7.8	5.4	31.4*	1.3	0.9	6.7
C[C@@H]1COC(=O)[C@H](CC(=O)OC(C)(C)C)C/C=C\C[C@H](CC(=O)NCCO)C(=O)N1	-2.0	-39.0	-4.1	-1.4	-18.2	-0.7	.
CN1C2=CC=CC=CC2=[N+](C)C12C=CC(=[N+]([O-])[O-])C=C2[N+](=O)[O-] (configuration not stated)	0.6	-0.2	-2.9	38.9*	12.2	10.8	30.6
O=C(NCCCc1ccccc1)c1ccc(Br)o1	-1.0	6.7	-0.6	-4.2	4.8	1.3	.
